Measurements pooled from the literature.
Compare with care: the assays were run in different laboratories.
Target: Protein kinase C eta type (PRKCH, Homo sapiens, UniProt P24723)

COc1ccc2c(c1)O[C@@H](c1ccc(OC)c(OC)c1)C[C@H]2NC(=O)C1(c2ccc3c(c2)OC(F)(F)O3)CC1  remaining binding (cell-free assay, competition with immobilised ligand; 1 µM): 96%
C[C@H]1CCN(c2nccc(-c3cnn4ncccc34)n2)C1  remaining binding (binding; 1 µM): 93%
O=C(NCCCN1CCOCC1)c1ccc(Nc2nccc(-c3cc4ccccc4s3)n2)cc1  remaining binding (binding, competition with immobilised ligand; 1 µM): 84%
O=C(Nc1cnc(Oc2ccc(F)cc2)nc1)N1CCc2ncccc2[C@@H]1c1ccc(F)cc1  remaining binding (cell-free assay, competition with immobilised ligand; 1 µM): 76%
CN(C)c1nccc(-c2cnc3ncccn23)n1  remaining binding (binding; 1 µM): 100%
CCCCN(CCCC)C(=O)CN1C[C@H](c2cc(OC)c3c(c2)OCO3)[C@@H](C(=O)O)[C@@H]1CC(C)(C)CCC  remaining binding (cell-free assay, competition with immobilised ligand; 1 µM): 100%
O=C(c1ccc(Nc2nccc(-c3cc4ccccc4s3)n2)cc1)N1CCC(N2CCCC2)CC1  remaining binding (binding, competition with immobilised ligand; 1 µM): 74%
C[C@@H](c1ccc(-n2cnc3c(N)ncnc32)cc1)N1CCc2nn(C)c(Cc3ccccc3)c2C1=O  remaining binding (binding, competition with immobilised ligand; 0.1 µM): 100%
CNC(=O)Nc1ccc2c(c1)CC[C@@]21OC(=O)N(CC(=O)N(Cc2ccc(F)cc2)[C@@H](C)C(F)(F)F)C1=O  remaining binding (cell-free assay, competition with immobilised ligand; 1 µM): 93%
N[C@H]1CCN(c2nccc(-c3cnn4ncccc34)n2)C1  remaining binding (binding; 1 µM): 88%
C[C@H](c1ccnc(Nc2nc3ccc(-c4cc(N(C)C)ncn4)cc3[nH]2)c1)N1CCN(C(=O)CC(F)(F)F)CC1  remaining binding (cell-free assay, competition with immobilised ligand; 0.1 µM): 84%
F[C@@H]1CCN(c2nccc(-c3cnn4ncccc34)n2)C1  remaining binding (binding; 1 µM): 100%
COc1cnc(Nc2cccc(S(N)(=O)=O)c2)nc1N1CCN(c2ccccc2)C(=O)C1  remaining binding (binding, competition with immobilised ligand; 1 µM): 95%
O=C(Nc1c[nH]nc1C(=O)NC1CCNCC1)c1cc(F)cc(F)c1  remaining binding (binding, competition with immobilised ligand; 1 µM): 73%
CC(=O)Nc1c(C(C)=O)c(=O)n(C)c2nc(-c3ccc(Cl)cc3Cl)c(-c3ccc(Cl)cc3)cc12  remaining binding (cell-free assay, competition with immobilised ligand; 1 µM): 100%
CN(C)c1nccc(-c2cnn3ncccc23)n1  remaining binding (binding; 1 µM): 100%
COc1cc(-c2cn(C3CCc4c(F)cccc4N(CC(F)(F)F)C3=O)nn2)ccc1-n1cnc(C)c1 (stereo not shown)  remaining binding (cell-free assay, competition with immobilised ligand; 1 µM): 100%
O=C(NCCCN1CCOCC1)c1ccc(Nc2ncc(Cl)c(-c3ccc(Cl)s3)n2)cc1  remaining binding (binding, competition with immobilised ligand; 1 µM): 100%
COc1ncc2cc3ccccc3nc2c1C#N  remaining binding (cell-free assay, competition with immobilised ligand; 5 µM): 90%
Cc1cnn2ncc(-c3ccnc(N(C)C)n3)c2c1  remaining binding (binding; 1 µM): 100%
CNC(=O)[C@@H]1CC[C@@H](n2c(-c3ccc4cnccc4c3)nc3ccc(C(=O)NCc4cccc(C(N)=O)c4)cc32)C1  remaining binding (binding, competition with immobilised ligand; 1 µM): 100%
CCN1CCN(Cc2ccc(C(=O)Nc3ccc(C)c(Oc4ccc5c(c4)CC(=O)N5)c3)cc2C(F)(F)F)CC1  remaining binding (binding, competition with immobilised ligand; 1 µM): 100%
